The record followed here is ChEMBL document CHEMBL3102808, “Synthesis, in vitro antimalarial activity and cytotoxicity of novel 4-aminoquinolinyl-chalcone amides” (Bioorg Med Chem, 2014).

Molecules are shown by their SMILES.

The nature of series [1]: Cytotoxicity against human WI38 cells after 48 hrs by SRB assay. Format: cell-based. The settings on record: WI-38, 48 h. In outline:
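WI-38 normal human fetal lung fibroblasts, passages 21–50, seeded at 10 000 cells/well and incubated 24 h. Compounds dissolved in DMSO, diluted in medium to five concentrations, then exposed 48 h. Untreated cells as control, medium-only blank, parthenolide as standard. Cells TCA-fixed and stained with sulforhodamine B (NCI protocol). IC50 by non-linear regression.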
Background: In SRB staining, fixed cells bind dye roughly in proportion to their protein.

The nature of series [2]: Selectivity index, ratio of IC50 for human WI38 cells to IC50 for Plasmodium falciparum 3D7. Format: toxicity, cell-based, WI-38. The conditions noted are these: read-out: Ratio IC50. In outline:
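Selectivity index calculated as IC50 on WI-38 fibroblasts (48 h SRB) divided by IC50 on P. falciparum 3D7 (pLDH assay).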

In series [3] the test system is Plasmodium falciparum. Nature of the series: Antimalarial activity against Plasmodium falciparum W2 after 48 hrs by LDH colorimetric assay. The conditions noted are these: W2, 48 h. Format: functional, organism-based. In outline: (§1)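 Parasite survival after drug exposure read by pLDH colorimetric enzyme assay; APAD co-factor, formazan absorbance at 620 nm. Samples prepared in parasite culture medium in 96-well plates. Survival per well relative to drug-free control wells. IC50 from fitted sigmoidal dose-response curves.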

Series [4] deals with Plasmodium falciparum. The series is described as follows: Resistance index, ratio of IC50 for Plasmodium falciparum W2 to IC50 for Plasmodium falciparum 3D7. Format: functional. In outline:
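P. falciparum 3D7 and W2 cultures were exposed to test samples prepared in parasite culture medium. Survival was read by a pLDH colorimetric assay using APAD as cofactor, with formazan absorbance at 620 nm and percentage survival set against drug-free wells. IC50 for each strain came from fitted sigmoidal dose-response curves, and the ratio is IC50 W2 / IC50 3D7.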

Series [5] has as its system Plasmodium falciparum. The series is described as follows: Antimalarial activity against Plasmodium falciparum 3D7 after 48 hrs by LDH colorimetric assay. The series is classed as functional, organism-based. The conditions noted are these: 3D7, 48 h. In outline:
as §1

Series [6] relates to Plasmodium falciparum. Nature of the series: Ratio of chloroquine IC50 to compound IC50 for Plasmodium falciparum W2 after 48 hrs by LDH colorimetric assay. The series is classed as functional.

Take `Cc1ccc(C(=O)/C=C/c2ccc(C(=O)NCCOCCOCCNc3ccnc4cc(Cl)ccc34)cc2)o1`: the concentration for half-maximal inhibition (IC50) in series [1] came out at 10.2 µM; in the series on Plasmodium falciparum [3], 0.27 µM; in the series with Plasmodium falciparum [5], 0.26 µM. In addition, the selectivity ratio in series [2] came out at 40. For the same compound, the “Ratio IC50” value in the series with Plasmodium falciparum [4] came out at 1.1.

`Cc1ccc(C(=O)/C=C/c2ccc(C(=O)NCCCCCCNc3ccnc4cc(Cl)ccc34)cc2)o1`: the entries for the “Ratio IC50” value with Plasmodium falciparum [6] and with Plasmodium falciparum [4] were 2 and 1.5, respectively. In addition, the half-inhibitory concentration (IC50) in series [1] is 19.5 µM; in the series with Plasmodium falciparum [3], 0.07 µM; in the series on Plasmodium falciparum [5] it was 0.05 µM. In addition, in series [2], the selectivity ratio was found to be 435.

Regarding `Cc1ccc(C(=O)/C=C/c2ccc(C(=O)N(C)CCCNc3ccnc4cc(Cl)ccc34)cc2)o1`, the half-inhibitory concentration (IC50) was determined as 18.6 µM in series [1], 0.46 µM with Plasmodium falciparum [3] and 0.37 µM with Plasmodium falciparum [5]. In addition, the selectivity ratio in series [2] was determined as 50. For the same compound, the “Ratio IC50” value in the series with Plasmodium falciparum [4] is 1.2.

As to `Cc1ccc(C(=O)/C=C/c2ccc(C(=O)NCCCN(C)CCCNc3ccnc4cc(Cl)ccc34)cc2)o1`, the IC50 in series [1] amounted to 5.3 µM; with Plasmodium falciparum [3], 0.22 µM; with Plasmodium falciparum [5], 0.09 µM. Further, the selectivity ratio in series [2] came to 58. Besides, the “Ratio IC50” value in the series with Plasmodium falciparum [4] turned out to be 2.4.

For the compound `Cc1ccc(C(=O)/C=C/c2ccc(C(=O)N3CCN(c4ccnc5cc(Cl)ccc45)CC3)cc2)o1`, the values for the IC50 (in series [1]; in the series on Plasmodium falciparum [3]; in the series with Plasmodium falciparum [5]) were 17.3 µM, 1.26 µM and 0.54 µM, respectively. Moreover, in series [2], the selectivity ratio is 32. In addition, the “Ratio IC50” value in the series with Plasmodium falciparum [4] is given as 2.3.

Consider `Cc1ccc(C(=O)/C=C/c2ccc(C(N)=O)cc2)o1`, for which, in the series with Plasmodium falciparum [5], the IC50 amounted to 10 µM.

In the series on Plasmodium falciparum [5], `CCCCNC(=O)c1ccc(/C=C/C(=O)c2ccc(C)o2)cc1` returned an IC50 of 10 µM.

Compound `Cc1ccc(C(=O)/C=C/c2ccc(C(=O)N3CCOCC3)cc2)o1` gave a 50% inhibitory concentration (IC50) in the series on Plasmodium falciparum [5] greater than 30 µM.

As for `Cc1ccc(C(=O)/C=C/c2ccc(C(=O)O)cc2)o1`, the figures for the concentration for half-maximal inhibition (IC50) (in series [1]; in the series on Plasmodium falciparum [3]; in the series with Plasmodium falciparum [5]) were greater than 100 µM, 14.2 µM and 18.4 µM, respectively. Moreover, the “Ratio IC50” value in the series on Plasmodium falciparum [4] turned out to be 0.8.

For `Cc1ccc(C(=O)/C=C/c2ccc(C(=O)NCCNc3ccnc4cc(Cl)ccc34)cc2)o1`, the figures for the IC50 (in series [1]; in the series with Plasmodium falciparum [3]; in the series on Plasmodium falciparum [5]) were 47.3 µM, 1.78 µM and 0.11 µM, respectively. Besides, in series [2], the selectivity ratio amounted to 446. Besides, in the series with Plasmodium falciparum [4], the “Ratio IC50” value is on record as 16.7.

For `Cc1ccc(C(=O)/C=C/c2ccc(C(=O)NCCCNc3ccnc4cc(Cl)ccc34)cc2)o1`, the concentration for half-maximal inhibition (IC50) in series [1] turned out to be 74.5 µM; with Plasmodium falciparum [3], 0.23 µM; with Plasmodium falciparum [5], 0.07 µM. Moreover, the selectivity ratio in series [2] came out at 1120. In the series with Plasmodium falciparum [4], the “Ratio IC50” value came out at 3.4.

Turning to `Cc1ccc(C(=O)/C=C/c2ccc(C(=O)NCCCCNc3ccnc4cc(Cl)ccc34)cc2)o1`, the half-inhibitory concentration (IC50) was 39 µM in series [1], 0.1 µM in the series on Plasmodium falciparum [3] and 0.05 µM with Plasmodium falciparum [5]. Further, the selectivity ratio in series [2] amounted to 819. For the same compound, the “Ratio IC50” value in the series on Plasmodium falciparum [4] is recorded as 2.1.

`Cc1ccc(C(=O)/C=C/c2ccc(C(=O)NC(C)CNc3ccnc4cc(Cl)ccc34)cc2)o1` (centres undefined): the figures for the IC50 (in series [1]; in the series with Plasmodium falciparum [3]; in the series on Plasmodium falciparum [5]) were 10 µM, 0.11 µM and 0.08 µM, respectively. Further, the selectivity ratio in series [2] stood at 126. Moreover, the “Ratio IC50” value in the series on Plasmodium falciparum [4] is reported as 1.4.

Turning to `C=C1C(=O)O[C@@H]2C3O[C@]3(C)CC/C=C(\C)CC[C@@H]12` (some centres undefined), the IC50 in series [1] came out at 16.4 µM.

One may read the IC50 as the concentration at which inhibition is half-maximal. Read a low IC50 as greater potency in that assay.
